In ChEMBL document CHEMBL4477178, “Biflorin, Isolated from the Flower Buds of Syzygium aromaticum L., Suppresses LPS-Induced Inflammatory Mediators via STAT1 Inactivation in Macrophages and Protects Mice from Endotoxin Shock” (J Nat Prod, 2016):
Active and inactive are the calls of the source. The rule behind the calls is not given here.

What was measured:
Peritoneal macrophage [1] = test: Antiinflammatory activity in C57BL/6 mouse peritoneal macrophages assessed as inhibition of LPS-induced PGE2 production at 60 uM preincubated for 1 hr followed by LPS challenge for 48 hrs by ELISA method; type: functional; conditions: C57BL/6, Peritoneal macrophage
Mus musculus [2] = test: In vivo inhibition of LPS-induced STAT1 phosphorylation at S727 in C57BL/6 mouse liver at 10 mg/kg, ip pretreated for 1 hr followed by LPS challenge for 6 hrs by Western blot analysis; type: functional, organism-based
Outline: (§1)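 Male C57BL/6 mice given 10 mg/kg i.p. or vehicle 1 h before LPS (Salmonella enterica, 25 mg/kg i.p.); liver collected 6 h after LPS, frozen at −80 °C. Liver mRNA by SYBR qRT-PCR normalized to β-actin; protein by Western blot for p-STAT1 (Y701, S727). Eight mice per group; mean ± SD.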

Rattus norvegicus [3] = test: Antiinflammatory activity in Sprague-Dawley rat assessed as reduction in carrageenan induced paw edema at 5 mg/kg, ip administered 1 hr before carrageenan challenge measured at 3 hrs post challenge relative to control; type: functional
Outline: (§2)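 SD rats given compound i.p. (5, 10 or 15 mg/kg) 1 h before subplantar injection of 1% carrageenan in saline (0.1 mL) into the right hind paw. Paw volume measured by plethysmometer at 1, 3 and 5 h. Edema compared with the carrageenan-only group; seven rats per group.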

Mus musculus [4] = test: In vivo inhibition of LPS-induced STAT1 phosphorylation at Y701 in C57BL/6 mouse liver at 10 mg/kg, ip pretreated for 1 hr followed by LPS challenge for 6 hrs by Western blot analysis; type: functional, organism-based; outline: as §1
RAW264.7 [5] = test: Cytotoxicity against mouse RAW264.7 cells assessed as decrease in cell viability after 24 hrs by MTT assay; type: cell-based; conditions: RAW264.7, 24 h
Outline: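 RAW 264.7 cells seeded at 1 × 10^5 cells/mL in DMEM with 10% FBS and incubated overnight. Exposed to compound (0−400 μM) for 24 h, with or without LPS. MTT added for 4 h at 37 °C, formazan dissolved in DMSO, absorbance read at 540 nm; IC50 derived.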

RAW264.7 [6] = test: Antiinflammatory activity in mouse RAW264.7 cells assessed as inhibition of LPS-induced iNOS mRNA expression at 60 uM after 2 to 12 hrs by qRT-PCR method; type: functional, cell-based
Outline: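 RAW 264.7 stimulated with LPS 10 ng/mL with or without 60 μM for 2, 4, 6 and 12 h. Total RNA (1 μg) reverse-transcribed with MuLV RT and random primer; SYBR green real-time qPCR with gene-specific primers, triplicate Ct normalized to β-actin. Mean ± SD, three independent experiments.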

Rattus norvegicus [7] = test: Antiinflammatory activity in Sprague-Dawley rat assessed as reduction in carrageenan induced paw edema at 10 mg/kg, ip administered 1 hr before carrageenan challenge measured at 3 hrs post challenge relative to control; type: functional; outline: as §2
Peritoneal macrophage [8] = test: Antiinflammatory activity in C57BL/6 mouse peritoneal macrophages assessed as inhibition of LPS-induced IL-6 production at 60 uM preincubated for 1 hr followed by LPS challenge for 48 hrs by ELISA method; type: functional; conditions: C57BL/6, Peritoneal macrophage
[9] = target: Signal transducer and activator of transcription 3 (Mus musculus) (UniProt P42227); test: Inhibition of LPS-induced STAT3 phosphorylation at Y705 in C57BL/6 mouse peritoneal macrophages at 15 to 60 uM preincubated for 1 hr followed by LPS challenge for 60 mins by Western blot analysis
Signal transducer and activator of transcription 3 (Mus musculus), sequence (P42227 whole entry): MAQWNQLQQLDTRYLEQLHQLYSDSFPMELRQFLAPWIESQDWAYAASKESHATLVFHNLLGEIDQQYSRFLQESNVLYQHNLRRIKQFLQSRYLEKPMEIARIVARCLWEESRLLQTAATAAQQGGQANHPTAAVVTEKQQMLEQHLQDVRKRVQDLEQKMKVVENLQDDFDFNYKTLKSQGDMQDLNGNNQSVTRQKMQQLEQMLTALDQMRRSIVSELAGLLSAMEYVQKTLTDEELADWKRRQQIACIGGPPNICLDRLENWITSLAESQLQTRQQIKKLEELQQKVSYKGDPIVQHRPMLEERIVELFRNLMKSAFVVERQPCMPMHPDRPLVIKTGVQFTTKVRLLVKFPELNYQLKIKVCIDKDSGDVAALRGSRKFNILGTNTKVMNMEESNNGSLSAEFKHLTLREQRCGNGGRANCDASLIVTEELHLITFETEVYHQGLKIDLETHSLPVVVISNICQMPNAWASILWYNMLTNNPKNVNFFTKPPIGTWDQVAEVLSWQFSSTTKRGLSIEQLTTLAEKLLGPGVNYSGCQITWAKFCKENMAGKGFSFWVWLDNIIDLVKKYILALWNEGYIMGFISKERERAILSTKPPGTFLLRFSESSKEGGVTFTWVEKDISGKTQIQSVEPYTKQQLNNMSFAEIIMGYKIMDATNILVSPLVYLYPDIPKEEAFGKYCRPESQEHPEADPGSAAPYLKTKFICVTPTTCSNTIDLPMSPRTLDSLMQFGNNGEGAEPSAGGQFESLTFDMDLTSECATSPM
Outline: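 Thioglycolate-elicited C57BL/6 peritoneal macrophages pretreated 1 h at 15, 30 or 60 μM, then LPS 10 μg/mL: 120 min for p-STAT1 Y701, 30 min for p-STAT1 S727, 60 min for p-STAT3 Y705. Western blot with phospho-specific and total STAT antibodies, β-actin control; three independent experiments.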

Rattus norvegicus [10] = test: Antiinflammatory activity in Sprague-Dawley rat assessed as inhibition of croton oil-induced ear edema at 5 mg/kg, ip administered 1 hr before croton oil challenge measured after 3 hrs post challenge relative to control; type: functional
Outline: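 Male SD rats given compound i.p. (5, 10 or 15 mg/kg) 1 h before topical croton oil (5% in 100 μL acetone) on the inner right ear; the left ear received acetone alone. After 3 h, rats were killed and 6 mm ear punches were taken and measured for thickness. Inhibition calculated relative to the croton-oil-only group; seven rats per group.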

Cc1cc(=O)c2c(O)c([C@@H]3O[C@H](CO)[C@@H](O)[C@H](O)[C@H]3O)c(O)cc2o1 [BIFLORIN]
inhibition at 60 µM (Peritoneal macrophage [1]): 42.2%
inhibition (Mus musculus [2]): Active
inhibition in vivo at 5 mg/kg (Rattus norvegicus [3]): 26%
inhibition (Mus musculus [4]): Active
IC50 (RAW264.7 [5]): 140 µM
inhibition (RAW264.7 [6]): Active
inhibition in vivo at 10 mg/kg (Rattus norvegicus [7]): 48%
inhibition at 60 µM (Peritoneal macrophage [8]): 61.1%
inhibition [9]: Active
inhibition in vivo at 5 mg/kg (Rattus norvegicus [10]): 33.4%
